{"source": "ChEMBL document CHEMBL1150423", "about": "“Inhibitory effects of a series of 7-substituted-indazoles toward nitric oxide synthases: particular potency of 1H-indazole-7-carbonitrile” (Bioorg Med Chem, 2008)", "key": {"[1]": {"target": "T1, Nitric oxide synthase, inducible (Mus musculus, UniProt P29477)", "T1 sequence (P29477 whole entry)": "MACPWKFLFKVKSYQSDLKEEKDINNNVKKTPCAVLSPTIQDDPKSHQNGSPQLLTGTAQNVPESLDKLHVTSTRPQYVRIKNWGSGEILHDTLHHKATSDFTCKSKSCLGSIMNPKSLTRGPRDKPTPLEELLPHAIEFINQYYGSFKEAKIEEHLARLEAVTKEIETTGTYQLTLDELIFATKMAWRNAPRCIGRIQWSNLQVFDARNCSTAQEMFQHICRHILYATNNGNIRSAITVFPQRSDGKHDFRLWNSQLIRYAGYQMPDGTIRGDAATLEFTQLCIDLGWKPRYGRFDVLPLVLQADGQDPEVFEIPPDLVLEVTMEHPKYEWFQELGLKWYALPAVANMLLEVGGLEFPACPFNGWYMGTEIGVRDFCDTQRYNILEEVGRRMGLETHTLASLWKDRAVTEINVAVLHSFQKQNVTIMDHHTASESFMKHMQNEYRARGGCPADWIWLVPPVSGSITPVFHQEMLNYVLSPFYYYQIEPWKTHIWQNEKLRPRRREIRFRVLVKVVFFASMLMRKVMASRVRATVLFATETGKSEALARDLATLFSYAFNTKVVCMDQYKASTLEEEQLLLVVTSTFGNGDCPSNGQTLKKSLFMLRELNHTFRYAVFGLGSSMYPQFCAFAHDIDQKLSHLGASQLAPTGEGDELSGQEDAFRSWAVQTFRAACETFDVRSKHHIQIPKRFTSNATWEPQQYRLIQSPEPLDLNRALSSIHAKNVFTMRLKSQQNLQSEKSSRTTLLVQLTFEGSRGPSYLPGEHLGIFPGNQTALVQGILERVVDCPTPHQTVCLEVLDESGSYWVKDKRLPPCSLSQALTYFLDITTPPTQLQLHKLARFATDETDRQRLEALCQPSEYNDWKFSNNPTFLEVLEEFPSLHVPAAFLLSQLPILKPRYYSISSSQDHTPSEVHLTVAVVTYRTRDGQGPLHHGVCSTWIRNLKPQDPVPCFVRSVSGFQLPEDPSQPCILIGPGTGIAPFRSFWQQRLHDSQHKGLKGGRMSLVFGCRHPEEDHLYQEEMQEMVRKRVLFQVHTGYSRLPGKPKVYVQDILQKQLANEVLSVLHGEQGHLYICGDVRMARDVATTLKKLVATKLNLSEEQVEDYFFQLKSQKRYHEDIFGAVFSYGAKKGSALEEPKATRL", "assay": "Inhibition of mouse recombinant iNOS", "method_in_brief": "(§1)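 Full-length murine iNOS or bovine eNOS, expressed in E. coli without H4B/L-arg. Oxyhemoglobin assay at 37 °C in 50 mM Hepes pH 7.4 with 0.1 M KCl, DTT, SOD/catalase, 10 µM each L-arg and H4B, CaCl2, CaM and 1 mM NADPH. Inhibitor added in DMSO (1% final), 2 min preincubation, then enzyme added. NO read at 401–420 nm; IC50 as means SD of 4–6 experiments.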"}, "Nitric oxide synthase 3": {"target": "T2, Nitric oxide synthase 3 (Bos taurus, UniProt P29473)", "T2 sequence (P29473 whole entry)": "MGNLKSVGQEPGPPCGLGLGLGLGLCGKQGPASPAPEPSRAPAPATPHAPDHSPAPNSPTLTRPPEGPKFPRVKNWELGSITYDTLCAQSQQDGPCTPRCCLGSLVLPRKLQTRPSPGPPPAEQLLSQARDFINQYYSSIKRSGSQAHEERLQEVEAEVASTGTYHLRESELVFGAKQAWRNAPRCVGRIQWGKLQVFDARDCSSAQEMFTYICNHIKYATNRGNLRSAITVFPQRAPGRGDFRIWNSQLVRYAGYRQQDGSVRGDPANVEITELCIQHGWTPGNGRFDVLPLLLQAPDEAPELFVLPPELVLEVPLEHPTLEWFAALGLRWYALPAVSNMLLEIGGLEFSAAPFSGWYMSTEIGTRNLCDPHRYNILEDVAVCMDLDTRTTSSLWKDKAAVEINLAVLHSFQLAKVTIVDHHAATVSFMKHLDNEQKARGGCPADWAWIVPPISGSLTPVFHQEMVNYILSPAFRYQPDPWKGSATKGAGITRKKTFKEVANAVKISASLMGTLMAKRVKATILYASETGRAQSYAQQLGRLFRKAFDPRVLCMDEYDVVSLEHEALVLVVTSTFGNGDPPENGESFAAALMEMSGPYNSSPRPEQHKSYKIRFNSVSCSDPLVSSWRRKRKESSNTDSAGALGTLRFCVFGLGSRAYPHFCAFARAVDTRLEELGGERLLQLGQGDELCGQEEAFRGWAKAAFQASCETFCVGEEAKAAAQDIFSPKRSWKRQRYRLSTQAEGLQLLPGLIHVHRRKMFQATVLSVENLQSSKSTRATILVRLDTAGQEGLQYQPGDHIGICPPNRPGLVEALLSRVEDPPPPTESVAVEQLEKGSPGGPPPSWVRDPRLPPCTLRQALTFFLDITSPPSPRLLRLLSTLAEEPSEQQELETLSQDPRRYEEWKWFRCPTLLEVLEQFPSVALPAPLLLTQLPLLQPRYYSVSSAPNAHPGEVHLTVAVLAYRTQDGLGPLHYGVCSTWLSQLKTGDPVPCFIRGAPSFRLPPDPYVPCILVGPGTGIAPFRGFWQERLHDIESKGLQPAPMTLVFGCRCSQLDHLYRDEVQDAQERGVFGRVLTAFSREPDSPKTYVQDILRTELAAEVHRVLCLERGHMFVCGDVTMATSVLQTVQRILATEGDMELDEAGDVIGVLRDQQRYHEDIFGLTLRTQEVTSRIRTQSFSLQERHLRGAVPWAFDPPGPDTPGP", "assay": "Inhibition of bovine recombinant eNOS", "method_in_brief": "as §1"}, "[2]": {"target": "T3, Nitric oxide synthase, inducible (Mus musculus) (UniProt P29477)", "T3 sequence (whole entry)": "T1 sequence (P29477 whole entry)", "assay": "Inhibition of mouse recombinant iNOS at 500 uM to 1 mM", "method_in_brief": "(§2)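 NO synthesis by rat brain nNOS (yeast-expressed), murine iNOS or bovine eNOS (E. coli-expressed) was read by oxyhemoglobin-to-methemoglobin conversion at 37 °C. Conditions: 10 µM L-arg, 10 µM H4B, CaM/Ca2+, NADPH, pH 7.4 Hepes, 2 min preincubation with compound in DMSO. Percent inhibition is given at the highest concentration tested (500 µM or 1 mM), relative to DMSO control.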"}, "Nitric oxide synthase 1 [3]": {"target": "T4, Nitric oxide synthase 1 (Rattus norvegicus, UniProt P29476)", "T4 sequence (P29476 whole entry)": "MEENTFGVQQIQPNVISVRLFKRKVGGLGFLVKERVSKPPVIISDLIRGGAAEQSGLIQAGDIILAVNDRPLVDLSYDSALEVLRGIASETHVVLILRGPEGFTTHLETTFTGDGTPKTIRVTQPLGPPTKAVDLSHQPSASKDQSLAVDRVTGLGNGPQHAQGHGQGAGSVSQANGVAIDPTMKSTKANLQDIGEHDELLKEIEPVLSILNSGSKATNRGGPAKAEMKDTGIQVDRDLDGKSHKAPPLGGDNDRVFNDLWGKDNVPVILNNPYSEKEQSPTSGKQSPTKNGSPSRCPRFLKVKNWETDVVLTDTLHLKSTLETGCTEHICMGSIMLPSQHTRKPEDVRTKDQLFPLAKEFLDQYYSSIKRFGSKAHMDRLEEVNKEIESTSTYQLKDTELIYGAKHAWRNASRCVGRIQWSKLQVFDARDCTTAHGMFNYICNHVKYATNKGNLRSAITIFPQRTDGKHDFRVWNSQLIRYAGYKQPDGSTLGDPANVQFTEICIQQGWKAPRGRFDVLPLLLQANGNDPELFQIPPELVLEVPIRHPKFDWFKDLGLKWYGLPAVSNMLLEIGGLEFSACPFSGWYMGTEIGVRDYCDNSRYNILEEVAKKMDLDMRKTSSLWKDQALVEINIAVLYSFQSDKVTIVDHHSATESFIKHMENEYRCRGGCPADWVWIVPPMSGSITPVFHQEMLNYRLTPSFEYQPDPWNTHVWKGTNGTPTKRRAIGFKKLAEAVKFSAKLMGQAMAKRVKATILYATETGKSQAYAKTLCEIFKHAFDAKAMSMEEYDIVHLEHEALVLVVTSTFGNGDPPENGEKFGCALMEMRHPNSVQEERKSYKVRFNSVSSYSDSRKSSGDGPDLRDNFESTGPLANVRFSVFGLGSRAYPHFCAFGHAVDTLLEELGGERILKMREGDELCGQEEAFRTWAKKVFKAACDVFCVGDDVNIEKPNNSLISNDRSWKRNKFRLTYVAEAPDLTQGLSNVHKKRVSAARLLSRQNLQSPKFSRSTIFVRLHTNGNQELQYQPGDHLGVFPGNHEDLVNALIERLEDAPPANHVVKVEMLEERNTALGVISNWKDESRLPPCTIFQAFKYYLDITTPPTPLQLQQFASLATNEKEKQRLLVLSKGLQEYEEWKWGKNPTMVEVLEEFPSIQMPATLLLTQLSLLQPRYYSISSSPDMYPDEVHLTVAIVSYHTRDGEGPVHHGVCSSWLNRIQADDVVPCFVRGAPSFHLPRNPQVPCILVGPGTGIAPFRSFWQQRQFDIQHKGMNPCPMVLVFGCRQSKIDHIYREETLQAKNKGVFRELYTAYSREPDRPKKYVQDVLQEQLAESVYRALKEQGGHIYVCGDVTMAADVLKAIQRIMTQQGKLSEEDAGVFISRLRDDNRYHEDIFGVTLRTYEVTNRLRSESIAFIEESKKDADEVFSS", "assay": "Inhibition of rat brain recombinant nNOS"}, "[4]": {"target": "T5, Nitric oxide synthase 3 (Bos taurus) (UniProt P29473)", "T5 sequence (whole entry)": "T2 sequence (P29473 whole entry)", "assay": "Inhibition of bovine recombinant eNOS at 500 uM to 1 mM", "method_in_brief": "as §2"}, "[5]": {"target": "Nitric oxide synthase 1 (Rattus norvegicus) (UniProt P29476)", "sequence (P29476 whole entry)": "as above", "assay": "Inhibition of rat brain recombinant nNOS at 500 uM to 1 mM", "method_in_brief": "as §2"}, "RAW264.7": {"system": "RAW264.7", "assay": "Inhibition of LPS and gamma-IFN-stimulated nitrite accumulation in mouse RAW 264.7 cells after 20 hrs", "format": "functional, cell-based", "conditions": "RAW264.7, 20 h", "method_in_brief": "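RAW 264.7 macrophages, 100,000 cells/well in RPMI 1640 with 5% FCS, grown 24 h at 37 °C, 5% CO2. Compounds in fresh medium were added 1 h before 40 U/mL γ-IFN plus 50 ng/mL LPS. After 20 h, supernatant nitrite was measured by Griess reagent at 550 nm and quantified against NaNO2 calibration curves.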"}, "Nitric oxide synthase 1 [6]": {"target": "T4, Nitric oxide synthase 1", "assay": "Activity of rat brain recombinant nNOS assessed as L-arginine oxidation in presence of 10 uM (6R)-5,6,7,8-tetrahydro-L-biopterin", "conditions": "read-out: Ki(app)"}, "[7]": {"target": "Nitric oxide synthase 1 (Rattus norvegicus) (UniProt P29476)", "assay": "Reduction of NADPH oxidase activity of rat brain nNOS containing calmodulin at 10 uM"}}, "note": "Activity calls are given as the source filed them. The calls are words filed in the database; no cut-off is given here.", "data": [{"smiles": "O=C(O)c1cccc2cn[nH]c12", "values": [{"measurement": "IC50", "setting": "[1]", "value": "> 1000", "unit": "µM"}, {"measurement": "IC50", "setting": "Nitric oxide synthase 3", "value": "> 1000", "unit": "µM"}, {"measurement": "inhibition", "setting": "[2]", "value": 20, "unit": "%"}, {"measurement": "IC50", "setting": "Nitric oxide synthase 1 [3]", "value": "> 1000", "unit": "µM"}, {"measurement": "inhibition", "setting": "[4]", "value": 40, "unit": "%"}, {"measurement": "inhibition", "setting": "[5]", "value": 35, "unit": "%"}]}, {"smiles": "NC(=O)c1cccc2c(Br)n[nH]c12", "values": [{"measurement": "IC50", "setting": "[1]", "value": "> 1000", "unit": "µM"}, {"measurement": "IC50", "setting": "Nitric oxide synthase 3", "value": "> 1000", "unit": "µM"}, {"measurement": "inhibition", "setting": "[2]", "value": 15, "unit": "%"}, {"measurement": "IC50", "setting": "Nitric oxide synthase 1 [3]", "value": "> 1000", "unit": "µM"}, {"measurement": "IC50", "setting": "RAW264.7", "value": "> 200", "unit": "µM"}, {"measurement": "inhibition", "setting": "[4]", "value": 45, "unit": "%"}, {"measurement": "inhibition", "setting": "[5]", "value": 35, "unit": "%"}]}, {"smiles": "Cn1ncc2cccc([N+](=O)[O-])c21", "values": [{"measurement": "IC50", "setting": "[1]", "value": 750, "unit": "µM"}, {"measurement": "IC50", "setting": "Nitric oxide synthase 3", "value": 250, "unit": "µM"}, {"measurement": "IC50", "setting": "Nitric oxide synthase 1 [3]", "value": 700, "unit": "µM"}, {"measurement": "IC50", "setting": "RAW264.7", "value": "> 200", "unit": "µM"}]}, {"smiles": "c1cc(-c2nnn[nH]2)c2n[nH]cc2c1", "values": [{"measurement": "IC50", "setting": "[1]", "value": "> 1000", "unit": "µM"}, {"measurement": "IC50", "setting": "Nitric oxide synthase 3", "value": "> 1000", "unit": "µM"}, {"measurement": "IC50", "setting": "Nitric oxide synthase 1 [3]", "value": "> 1000", "unit": "µM"}]}, {"smiles": "O=C(O)c1cccc2c(Br)n[nH]c12", "values": [{"measurement": "IC50", "setting": "[1]", "value": 700, "unit": "µM"}, {"measurement": "IC50", "setting": "Nitric oxide synthase 3", "value": "> 1000", "unit": "µM"}, {"measurement": "IC50", "setting": "Nitric oxide synthase 1 [3]", "value": "> 1000", "unit": "µM"}, {"measurement": "IC50", "setting": "RAW264.7", "value": "> 200", "unit": "µM"}, {"measurement": "inhibition", "setting": "[4]", "value": 10, "unit": "%"}, {"measurement": "inhibition", "setting": "[5]", "value": 30, "unit": "%"}]}, {"smiles": "Ic1cccc2cn[nH]c12", "values": [{"measurement": "IC50", "setting": "[1]", "value": 370, "unit": "µM"}, {"measurement": "IC50", "setting": "Nitric oxide synthase 3", "value": 125, "unit": "µM"}, {"measurement": "IC50", "setting": "Nitric oxide synthase 1 [3]", "value": 200, "unit": "µM"}]}, {"smiles": "O=S(=O)(Oc1cccc2cn[nH]c12)C(F)(F)F", "values": [{"measurement": "IC50", "setting": "[1]", "value": "> 1000", "unit": "µM"}, {"measurement": "IC50", "setting": "Nitric oxide synthase 3", "value": "> 1000", "unit": "µM"}, {"measurement": "inhibition", "setting": "[2]", "value": 35, "unit": "%"}, {"measurement": "IC50", "setting": "Nitric oxide synthase 1 [3]", "value": 500, "unit": "µM"}, {"measurement": "inhibition", "setting": "[4]", "value": 45, "unit": "%"}]}, {"smiles": "Brc1n[nH]c2c(I)cccc12", "values": [{"measurement": "IC50", "setting": "[1]", "value": 900, "unit": "µM"}, {"measurement": "IC50", "setting": "Nitric oxide synthase 3", "value": 500, "unit": "µM"}, {"measurement": "IC50", "setting": "Nitric oxide synthase 1 [3]", "value": 750, "unit": "µM"}, {"measurement": "IC50", "setting": "RAW264.7", "value": "> 200", "unit": "µM"}]}, {"smiles": "c1cc(-c2cnn[nH]2)c2[nH]ncc2c1", "values": [{"measurement": "IC50", "setting": "[1]", "value": "> 1000", "unit": "µM"}, {"measurement": "IC50", "setting": "Nitric oxide synthase 3", "value": "> 1000", "unit": "µM"}, {"measurement": "inhibition", "setting": "[2]", "value": 20, "unit": "%"}, {"measurement": "IC50", "setting": "Nitric oxide synthase 1 [3]", "value": "> 1000", "unit": "µM"}, {"measurement": "IC50", "setting": "RAW264.7", "value": "> 200", "unit": "µM"}, {"measurement": "inhibition", "setting": "[4]", "value": 45, "unit": "%"}, {"measurement": "inhibition", "setting": "[5]", "value": 45, "unit": "%"}]}, {"smiles": "N#Cc1cccc2cn[nH]c12", "values": [{"measurement": "Ki", "setting": "Nitric oxide synthase 1 [6]", "value": 13, "unit": "µM"}, {"measurement": "IC50", "setting": "[1]", "value": 110, "unit": "µM"}, {"measurement": "IC50", "setting": "Nitric oxide synthase 3", "value": 30, "unit": "µM"}, {"measurement": "IC50", "setting": "Nitric oxide synthase 1 [3]", "value": 25, "unit": "µM"}, {"measurement": "Activity", "setting": "[7]", "value": "Active"}]}]}
